Assay results reported in ChEMBL document CHEMBL1255300, “Pharmacodynamics of the antibacterial effect and emergence of resistance to tomopenem, formerly RO4908463/CS-023, in an in vitro pharmacokinetic model of Staphylococcus aureus infection” (Antimicrob Agents Chemother, 2008).
≈ marks a conversion by molar mass, not a printed value.

Legend:
Assay type in all cases: functional
[1] = tested on: Staphylococcus aureus; experiment: Antibacterial activity against methicillin-resistant Staphylococcus aureus 33827 infected in in vitro pharmacokinetic model assessed as time required to 99% killing at 750 mg, iv every 8 hrs using 10^8 CFU/ml inoculum
Method in brief: (§1)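 Single-compartment dilutional in vitro PK model, 10% Mueller-Hinton broth, 37°C, stirred, dilution 132 ml/h. […] Inoculum 10^6 CFU/ml (added 45 min pre-dose) or 10^8 CFU/ml (run overnight). Viable counts by spiral plating, beta-lactamase neutralization, detection limit 10^2 CFU/ml. At least triplicate.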

[2] = tested on: Staphylococcus aureus; experiment: AUBKC (0 to 24 hrs) in methicillin-resistant Staphylococcus aureus 33815 infected in in vitro pharmacokinetic model at 1500 mg, iv every 8 hrs using 10^6 CFU/ml inoculum
Method in brief: (§2)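 Single-compartment dilutional in vitro PK model at 37°C in 10% Mueller-Hinton broth, stirred, flow 132 ml/h. […] Inoculum 10^6 CFU/ml added 45 min before dosing, or 10^8 CFU/ml run overnight. Viable counts with β-lactamase neutralisation. AUBKC by log-linear trapezoidal rule, at least triplicate.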

[3] = tested on: Staphylococcus aureus; experiment: Antibacterial activity against methicillin-sensitive Staphylococcus aureus 5956 infected in in vitro pharmacokinetic model assessed as reduction in viable count at 1500 mg, iv every 8 hrs measured after 12 hrs using 10^6 CFU/ml inoculum
[4] = tested on: Staphylococcus aureus; experiment: T>MIC for static effect in methicillin-resistant Staphylococcus aureus 33829 in in vitro pharmacokinetic model after 24 hrs using 10^6 CFU/ml inoculum
[5] = tested on: Staphylococcus aureus; experiment: Antibacterial activity against methicillin-resistant Staphylococcus aureus 33827 infected in in vitro pharmacokinetic model assessed as reduction in viable count at 750 mg, iv every 8 hrs measured after 12 hrs using 10^8 CFU/ml inoculum; method in brief: as §1
[6] = tested on: Staphylococcus aureus; experiment: Antibacterial activity against methicillin-resistant Staphylococcus aureus 33921 in in vitro pharmacokinetic model assessed as viable count at 4 times of MIC
Method in brief: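 Preexposure population analysis: time-zero model samples plated on nutrient agar without drug and with drug at multiples of the 10% broth MIC. Growth reported as log CFU/ml, detection limit 2 log10.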

[7] = tested on: Staphylococcus aureus; experiment: Antibacterial activity against methicillin-resistant Staphylococcus aureus 33815 infected in in vitro pharmacokinetic model assessed as reduction in viable count at 750 mg, iv every 8 hrs measured after 48 hrs using 10^8 CFU/ml inoculum
Method in brief: (§3)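 PK model at 37°C in 10% MHB. […] A 0.5 McFarland suspension (1 ml) was added and the model run overnight to reach 10^8 CFU/ml before dosing. Counts were spiral-plated on nutrient agar with β-lactamase. Change in log CFU/ml was measured from time 0; at least triplicate.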

[8] = tested on: Staphylococcus aureus; experiment: Antibacterial activity against methicillin-resistant Staphylococcus aureus 33815 infected in in vitro pharmacokinetic model assessed as reduction in viable count at 750 mg, iv every 8 hrs measured after 36 hrs using 10^6 CFU/ml inoculum
Method in brief: (§4)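 Single-compartment dilutional in vitro PK model, 37°C, stirred, in 10% Mueller-Hinton broth. […] Inoculum 10^6 CFU/ml from a 24-h plate culture was added 45 min before dosing. Viable counts by spiral plating on nutrient agar with β-lactamase neutralization. Log change was taken from time 0; detection limit 10^2 CFU/ml; at least triplicate.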

[9] = tested on: Staphylococcus aureus; experiment: Antibacterial activity against methicillin-resistant Staphylococcus aureus 33815 infected in in vitro pharmacokinetic model assessed as time required to 99.9% killing at 1500 mg, iv every 8 hrs using 10^8 CFU/ml inoculum
Method in brief: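 T99 and T99.9 were taken as the times for the count to fall 99% or 99.9% from time 0, using serial viable counts over 48 h. Inoculum was 10^8 CFU/ml, grown overnight in the model before dosing.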

[10] = tested on: Staphylococcus aureus; experiment: T>MIC for 3-log drop in count in methicillin-resistant Staphylococcus aureus 33827 in in vitro pharmacokinetic model after 24 hrs using 10^6 CFU/ml inoculum
[11] = tested on: Staphylococcus aureus; experiment: T>MIC for 4-log drop in count in methicillin-resistant Staphylococcus aureus 33827 in in vitro pharmacokinetic model after 24 hrs using 10^8 CFU/ml inoculum
[12] = tested on: Staphylococcus aureus; experiment: AUBKC (0 to 24 hrs) in methicillin-sensitive Staphylococcus aureus 5956 infected in in vitro pharmacokinetic model at 1500 mg, iv every 8 hrs using 10^6 CFU/ml inoculum
[13] = tested on: Staphylococcus aureus; experiment: Antibacterial activity against methicillin-resistant Staphylococcus aureus 33921 infected in in vitro pharmacokinetic model assessed as time required to 99.9% killing at 750 mg, iv every 8 hrs using 10^6 CFU/ml inoculum
[14] = tested on: Staphylococcus aureus; experiment: Antibacterial activity against methicillin-resistant Staphylococcus aureus 33922 infected in in vitro pharmacokinetic model assessed as reduction in viable count at 750 mg, iv every 8 hrs measured after 36 hrs using 10^8 CFU/ml inoculum
[15] = tested on: Staphylococcus aureus; experiment: Antibacterial activity against methicillin-resistant Staphylococcus aureus 33829 by 10% MH broth method
Method in brief: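 MIC by CLSI broth dilution, or by broth dilution in 10% Mueller-Hinton broth at nondoubling dilutions.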

[16] = tested on: Staphylococcus aureus; experiment: Antibacterial activity against methicillin-resistant Staphylococcus aureus 33815 in in vitro pharmacokinetic model assessed as viable count at 2 times of MIC
Method in brief: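 Preexposure population analysis profile: model sample at time zero plated on nutrient agar with tomopenem at multiples of the MIC. Growth counted as log CFU/ml, detection limit 2 log10.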

[17] = tested on: Staphylococcus aureus; experiment: Antibacterial activity against methicillin-resistant Staphylococcus aureus 33827 infected in in vitro pharmacokinetic model assessed as time required to 99% killing at 1500 mg, iv every 8 hrs using 10^8 CFU/ml inoculum; method in brief: as §1
[18] = tested on: Staphylococcus aureus; experiment: T>MIC for 4-log drop in count in methicillin-resistant Staphylococcus aureus 33820 in in vitro pharmacokinetic model after 24 hrs using 10^6 CFU/ml inoculum
[19] = tested on: Staphylococcus aureus; experiment: Antibacterial activity against methicillin-resistant Staphylococcus aureus 33815 infected in in vitro pharmacokinetic model assessed as reduction in viable count at 1500 mg, iv every 8 hrs measured after 24 hrs using 10^6 CFU/ml inoculum; method in brief: as §4
[20] = tested on: Staphylococcus aureus; experiment: Antibacterial activity against methicillin-sensitive Staphylococcus aureus 5956 infected in in vitro pharmacokinetic model assessed as reduction in viable count at 1500 mg, iv every 8 hrs measured after 36 hrs using 10^6 CFU/ml inoculum
[21] = tested on: Staphylococcus aureus; experiment: AUBKC (0 to 24 hrs) in methicillin-resistant Staphylococcus aureus 33827 infected in in vitro pharmacokinetic model at 750 mg, iv every 8 hrs using 10^8 CFU/ml inoculum; method in brief: as §2
[22] = tested on: Staphylococcus aureus; experiment: Antibacterial activity against methicillin-resistant Staphylococcus aureus 33815 infected in in vitro pharmacokinetic model assessed as reduction in viable count at 750 mg, iv every 8 hrs measured after 12 hrs using 10^8 CFU/ml inoculum; method in brief: as §3
[23] = tested on: Staphylococcus aureus; experiment: T>MIC for static effect in methicillin-resistant Staphylococcus aureus 33815 in in vitro pharmacokinetic model after 24 hrs using 10^6 CFU/ml inoculum
[24] = tested on: Staphylococcus aureus; experiment: T>MIC for 2-log drop in count in methicillin-resistant Staphylococcus aureus 33827 in in vitro pharmacokinetic model after 24 hrs using 10^8 CFU/ml inoculum
[25] = tested on: Staphylococcus aureus; experiment: T>MIC for static effect in methicillin-resistant Staphylococcus aureus 33922 in in vitro pharmacokinetic model after 24 hrs using 10^6 CFU/ml inoculum

## C[C@@H](O)[C@H]1C(=O)N2C(C(=O)O)=C(S[C@H]3C[C@@H](C(=O)N4CC[C@H](NC(=O)CNC(=N)N)C4)N(C)C3)[C@H](C)[C@H]12 [TOMOPENEM]
[1]
  Time: 12 h
[2]
  AUBC: 12.5 log10CFU/ml.hr
[3]
  log10CFU/ml: 4.4
[4]
  fT>MIC: 12.1%
[5]
  log10CFU/ml: 3.8
[6]
  log10CFU/ml: <2
[7]
  log10CFU/ml: 5
[8]
  log10CFU/ml: 4.2
[9]
  Time: 24 h
[10]
  fT>MIC: 43%
[11]
  fT>MIC: 79.1%
[12]
  AUBC: 22.7 log10CFU/ml.hr
[13]
  Time: 12 h
[14]
  log10CFU/ml: 5.5
[15]
  MIC: 0.5 µg/mL (≈ 0.93 µM)
[16]
  log10CFU/ml: <2
[17]
  Time: 12 h
[18]
  fT>MIC: 36.2%
[19]
  log10CFU/ml: 4.2
[20]
  log10CFU/ml: 4.4
[21]
  AUBC: 77.4 log10CFU/ml.hr
[22]
  log10CFU/ml: 1.7
[23]
  fT>MIC: 5.3%
[24]
  fT>MIC: 39.6%
[25]
  fT>MIC: 1.3%
